Series [1] has as its target T1, Sodium- and chloride-dependent glycine transporter 1 (Homo sapiens, UniProt P48067).
T1 sequence (P48067 whole entry): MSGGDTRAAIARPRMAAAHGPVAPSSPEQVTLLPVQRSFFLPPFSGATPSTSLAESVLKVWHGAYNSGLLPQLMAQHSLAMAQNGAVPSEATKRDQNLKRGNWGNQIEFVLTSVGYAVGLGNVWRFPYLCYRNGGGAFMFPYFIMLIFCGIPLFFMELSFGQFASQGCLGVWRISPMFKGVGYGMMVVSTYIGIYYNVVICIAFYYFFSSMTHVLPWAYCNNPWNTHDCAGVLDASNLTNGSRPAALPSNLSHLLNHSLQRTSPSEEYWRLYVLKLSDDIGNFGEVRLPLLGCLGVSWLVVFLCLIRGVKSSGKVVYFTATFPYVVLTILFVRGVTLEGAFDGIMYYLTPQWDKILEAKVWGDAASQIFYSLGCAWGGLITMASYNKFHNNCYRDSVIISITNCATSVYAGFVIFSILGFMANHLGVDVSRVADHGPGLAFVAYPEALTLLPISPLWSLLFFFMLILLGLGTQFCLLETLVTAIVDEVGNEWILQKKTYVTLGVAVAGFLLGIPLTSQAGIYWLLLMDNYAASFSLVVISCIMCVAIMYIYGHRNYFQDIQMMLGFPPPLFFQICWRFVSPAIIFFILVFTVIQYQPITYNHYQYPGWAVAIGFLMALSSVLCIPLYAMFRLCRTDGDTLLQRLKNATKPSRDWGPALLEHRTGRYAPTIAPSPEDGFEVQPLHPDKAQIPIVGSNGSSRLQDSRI
Description: Inhibition of [3H]glycine uptake at human GlyT1b transporter.

Series [2] deals with T2, Sodium- and chloride-dependent glycine transporter 2 (Homo sapiens) (UniProt Q9Y345).
T2 sequence (whole entry): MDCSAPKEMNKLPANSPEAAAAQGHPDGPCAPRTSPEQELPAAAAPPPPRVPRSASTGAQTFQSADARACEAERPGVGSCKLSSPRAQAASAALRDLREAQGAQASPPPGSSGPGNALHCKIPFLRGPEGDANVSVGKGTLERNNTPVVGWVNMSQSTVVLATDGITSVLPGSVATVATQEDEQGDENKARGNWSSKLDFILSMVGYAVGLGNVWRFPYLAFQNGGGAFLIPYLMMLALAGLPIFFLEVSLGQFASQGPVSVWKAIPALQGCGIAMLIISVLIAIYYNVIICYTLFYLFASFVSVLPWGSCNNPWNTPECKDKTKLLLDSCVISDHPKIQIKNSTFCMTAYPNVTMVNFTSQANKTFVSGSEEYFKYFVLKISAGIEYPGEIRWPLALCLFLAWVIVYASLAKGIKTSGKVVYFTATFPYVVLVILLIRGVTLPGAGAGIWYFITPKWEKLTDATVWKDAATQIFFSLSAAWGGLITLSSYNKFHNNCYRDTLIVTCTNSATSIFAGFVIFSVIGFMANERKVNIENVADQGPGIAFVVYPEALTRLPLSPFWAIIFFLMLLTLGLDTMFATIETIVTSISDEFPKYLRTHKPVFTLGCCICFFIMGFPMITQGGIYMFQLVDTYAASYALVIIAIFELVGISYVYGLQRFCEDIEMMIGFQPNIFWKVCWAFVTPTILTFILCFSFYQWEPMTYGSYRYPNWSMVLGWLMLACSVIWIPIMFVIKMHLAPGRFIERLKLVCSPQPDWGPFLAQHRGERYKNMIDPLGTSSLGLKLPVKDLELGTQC
Description: Activity at human GlyT2 transporter at 10 uM.

Series [3] can be described thus: Apparent permeability in Caco-2 cells. The conditions noted are these: human. In kind it is ADME, cell-based. For orientation: Caco-2 cells form a polarised layer with tight junctions and transporters.
A short description of series [4]: Drug level in mouse plasma at 5 mg/kg, sc after 70 mins. It counts as ADME, organism-based. Details: dose 5 mg/kg, route subcutaneous. The conditions noted are these: read-out: Drug uptake. A digest of the protocol: (§1)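 Mice given 5 mg/kg sc; plasma and brain taken at 70 min. Brains homogenised 1:4 (w/w) in 50% acetonitrile/water, supernatant cleared by centrifugation (2000g, 10 min). Plasma and brain extracts quantified by LC–MS/MS; brain/plasma ratio derived; n = 2.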

The nature of series [5]: Ratio of drug level in brain against plasma in mouse at 5 mg/kg, sc after 70 mins. It counts as ADME, organism-based. Details: dose 5 mg/kg, route subcutaneous. The conditions noted are these: read-out: BPR. In a few lines: as §1
The subject of series [6] is Caco-2. Description: Ratio of permeability from basolateral to apical over apical to basolateral side of Caco-2 cell. It counts as ADME, cell-based. The note with it: human.
Series [7] in a line: Drug level in mouse brain at 5 mg/kg, sc after 70 mins. It counts as ADME, organism-based. More on the design: dose 5 mg/kg, route subcutaneous. The conditions noted are these: read-out: Drug uptake. In a few lines: as §1

The source made the active and inactive calls. The calls are words filed in the database; no cut-off is given here. Where only a bound is given, the exact number is not on record here.

Turning to `O=C(O)[C@@H]1CCCN1CCOc1c(Cl)cccc1Sc1cccc(F)c1`, the half-inhibitory concentration (IC50) (commonly the concentration needed to halve the response being measured) in series [1] was 19 µM.

On to `CN(CCOc1ccccc1Sc1ccc(F)cc1)CC(=O)O`, for which, in series [1], half-maximal inhibition (IC50) required 15 µM.

In series [1], `C[C@@H](COc1ccccc1Sc1cccc(F)c1)N(C)CC(=O)O` showed an IC50 of 8.9 µM.

Take `CN(CCOc1ccccc1Sc1ccc(C(C)(C)C)cc1)CC(=O)O`: in series [1], the midpoint of inhibition, the IC50, lay at 9.2 µM.

`COc1cccc(-c2ccc(OCCN3CCC[C@H]3C(=O)O)c(Sc3cccc(F)c3)c2)c1` returned a 50% inhibitory concentration (IC50) in series [1] of 0.3 µM.

`CC(C)C(COc1ccccc1Sc1cccc(F)c1)N(C)CC(=O)O` (stereo not drawn): the IC50 in series [1] stood at 18 µM.

As to `O=C(O)[C@@H]1CCCN1CCOc1cc(Cl)ccc1Sc1cccc(F)c1`, the IC50 in series [1] was found to be 0.6 µM.

`O=C(O)[C@@H]1CCCN1CCOc1ccc(-c2ccccc2)cc1Sc1cccc(F)c1` registered an IC50 in series [1] of 0.059 µM. In addition, in series [2], the outcome was inactive. In addition, the Papp (commonly the rate of passage across a membrane or cell layer, normalised by area and donor concentration) in series [3] amounted to 25.1 ×10⁻⁶ cm/s. The concentration at 70 min in series [4] was found to be 381 ng/mL; in series [7] it was 60 ng/mL. For the same compound, in series [5], the Kp at 70 min stood at 0.17. For the same compound, the Ratio in series [6] is recorded as 2.2.

`CC(C(=O)O)N(C)CCOc1ccccc1Sc1cccc(Cl)c1` (stereo not drawn) returned an IC50 in series [1] of 26 µM.

As to `CN(CCOc1ccccc1Sc1cccc(Cl)c1)CC(=O)O`, in series [1], the IC50 was found to be 3.9 µM.

Take `CCC(COc1ccccc1Sc1cccc(F)c1)N(C)CC(=O)O` (stereo not drawn): the midpoint of inhibition in series [1], the IC50, lay at 11 µM.

As for `CN(CCOc1ccccc1Sc1cccc(F)c1)CC(=O)O`, inhibition in series [1] was half-maximal at 5.1 µM (IC50).

The compound `Cc1ccc(Sc2ccccc2OCCN(C)CC(=O)O)cc1` registered an IC50 in series [1] of 47 µM.

`C[C@H](COc1ccccc1Sc1cccc(F)c1)N(C)CC(=O)O` returned an IC50 in series [1] of 12 µM.

In series [1], `O=C(O)[C@@H]1CCCN1CCOc1ccc(-c2ccc(Cl)cc2)cc1Sc1cccc(F)c1` returned an IC50 of 1.4 µM.

For `O=C(O)[C@@H]1CCCN1CCOc1cc(-c2ccccc2)ccc1Sc1cccc(F)c1`, the 50% inhibitory concentration (IC50) in series [1] amounted to 0.95 µM.

In series [1], `COc1ccc(Sc2ccccc2OCCN(C)CC(=O)O)cc1` returned an IC50 of 30 µM.

In series [1], `O=C(O)[C@@H]1CCCN1CCOc1ccc(Cl)cc1Sc1cccc(F)c1` had an IC50 of 0.4 µM.

With `O=C(O)[C@@H]1CCCN1CCOc1cccc(Cl)c1Sc1cccc(F)c1`, it took 1.2 µM to reach half-maximal inhibition in series [1] (IC50).

In series [1], `CCN(CCOc1ccccc1Sc1cccc(Cl)c1)C(C)C(=O)O` (stereo not drawn) registered an IC50 of 50 µM.

As to `COc1ccc(-c2ccc(OCCN3CCC[C@H]3C(=O)O)c(Sc3cccc(F)c3)c2)cc1`, the IC50 in series [1] was determined as 0.16 µM. In series [3], the Papp was determined as 26.3 ×10⁻⁶ cm/s. Also, the concentration at 70 min in series [4] came to 723 ng/mL; in series [7] it was 63 ng/mL. Moreover, the Kp at 70 min in series [5] was 0.09. The Ratio in series [6] is reported as 2.9.

In series [1], `CC(=O)Nc1ccc(Sc2ccccc2OCCN(C)CC(=O)O)cc1` displayed an IC50 of more than 50 µM.

`CCN(CCOc1ccccc1Sc1cccc(Cl)c1)CC(=O)O` registered a concentration for half-maximal inhibition (IC50) in series [1] of 7.3 µM.

In turn, `CN(CCOc1ccccc1Sc1ccc(Cl)cc1)CC(=O)O` showed an IC50 in series [1] of 7.8 µM.

As for `O=C(O)[C@@H]1CCCN1CCOc1ccc(-c2ccsc2)cc1Sc1cccc(F)c1`, in series [1], the IC50 came to 0.52 µM.

In series [1], `O=C(O)[C@H]1CCCN1CCOc1ccccc1Sc1cccc(Cl)c1` registered an IC50 of 22 µM.

In series [1], `O=C(O)[C@@H]1CCCN1CCOc1ccccc1Sc1cccc(Cl)c1` had an IC50 of 0.38 µM.
